Laboratory results published in article PMC6720533 (Biomolecules & Therapeutics, 2019).

Tests used:
SEM cells = test: WST-1 metabolic activity assay; format: cell-based; settings: Homo sapiens, 72 h, read-out: metabolic activity
In short: (§1)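 Test compound came from a 10 mM DMSO stock. Cells were seeded at 5×10^4/well in triplicate with 5 or 10 μM final compound; controls got matched DMSO. After 72 h at 37°C, 5% CO2, WST-1 was added for a further 3 h. Absorbance was read at 450 nm (reference 620 nm), and metabolic activity given as % of DMSO control.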

CEM cells = test: WST-1 metabolic activity assay; format: cell-based; settings: Homo sapiens, CCRF-CEM, 72 h, read-out: metabolic activity
In short: as §1

RS4;11 cells = test: WST-1 metabolic activity assay; format: cell-based; settings: Homo sapiens, RS4-11, 72 h, read-out: metabolic activity
In short: as §1

Jurkat cells = test: WST-1 metabolic activity assay; format: cell-based; settings: Homo sapiens, 72 h, read-out: metabolic activity
In short: as §1

recombinant human CK2α1 = recombinant human CK2α1 (Homo sapiens, UniProt P68400); test: CK2 kinase activity assay; format: biochemical; settings: 10 μM ATP, 60 min
In short: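 Recombinant human CK2α1 (50 ng) was incubated with 2.5 μg CK2α1 substrate, 10 μM ATP, and test compound, reference inhibitor or DMSO for 60 min at room temperature. ADP-Glo reagent stopped the reaction and depleted remaining ATP. Detection reagent then converted ADP to ATP for luciferase/luciferin luminescence, which tracks the ADP formed as the measure of kinase activity.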

Sequence of recombinant human CK2α1 (P68400 whole entry): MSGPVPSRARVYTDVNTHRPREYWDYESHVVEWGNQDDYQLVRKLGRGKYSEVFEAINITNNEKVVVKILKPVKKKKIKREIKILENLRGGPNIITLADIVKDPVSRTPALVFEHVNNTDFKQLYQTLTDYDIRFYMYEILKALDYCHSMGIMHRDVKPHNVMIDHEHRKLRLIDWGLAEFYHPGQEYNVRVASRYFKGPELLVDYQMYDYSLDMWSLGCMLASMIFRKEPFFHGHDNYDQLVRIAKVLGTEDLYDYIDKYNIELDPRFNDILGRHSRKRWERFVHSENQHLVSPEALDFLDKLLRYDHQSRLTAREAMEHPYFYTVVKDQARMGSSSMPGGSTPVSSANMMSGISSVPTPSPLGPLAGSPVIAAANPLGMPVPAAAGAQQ

Compound | activity at 5 µM (SEM cells) [%] | activity at 10 µM (SEM cells) [%] | viability at 5 µM (CEM cells) [%] | viability at 10 µM (CEM cells) [%] | activity at 5 µM (RS4;11 cells) [%] | activity at 10 µM (RS4;11 cells) [%] | viability at 5 µM (Jurkat cells) [%] | viability at 10 µM (Jurkat cells) [%] | CK2 enzyme activity (recombinant human CK2α1; 0.1 μM) | CK2 enzyme activity compared to DMSO (100%) (recombinant human CK2α1; 1 μM) [%]
Cc1ccc2nc3n(c(=O)c2c1)Cc1ccccc1-3 [FX-7, 8-Methylisoindolo[1,2-b]quinazolin-10(12H)-one] | 52.1 | 25.2 | 96.1 | 85 | 61.3 | 49.4 | 91.4 | 84.3 |  | 
Cc1ccc2c(=O)n3c(nc2c1)-c1ccccc1C3 [FX-4, 7-Methylisoindolo[1,2-b]quinazolin-10(12H)-one] | 96.8 | 64.9 | 102 | 90.6 | 91.2 | 85.9 | 90.4 | 86.6 |  | 
Cc1ccc2c(=O)n3c(nc2c1)-c1ccc(F)cc1C3 [FX-5, 2-Fluoro-7-methylisoindolo[1,2-b]quinazolin-10(12H)-one] | 91.7 | 74.7 | 101 | 95 | 91.4 | 86.7 | 94 | 96.5 |  | 
O=C(O)c1ccc2c(c1)nc(Nc1cccc(Cl)c1)c1ccncc12 [CX-4945, reference compound] |  |  |  |  |  |  |  |  | Reduction of CK2 enzyme activity | 3.4 ± 0.3
Cc1ccc2cc(-c3ccccc3)nc(N)c2c1 [FX-43, 7-Methyl-3-phenylisoquinolin-1-amine] | 94.7 | 94.3 |  |  |  |  | 107 | 104 |  | 
O=c1c2ccc(F)cc2nc2n1Cc1ccccc1-2 [FX-2, 7-Fluoroisoindolo[1,2-b]quinazolin-10(12H)-one] | 100 | 69.8 | 86.3 | 77.2 | 97.3 | 79.8 | 81.3 | 54.3 |  | 
CC(=O)c1ccc2c(=O)n3c(nc2c1)-c1ccccc1C3 [FX-1, 7-Acetylisoindolo[1,2-b]quinazolin-10(12H)-one] | 107 | 97.7 | 87.1 | 83.9 | 99.3 | 94.4 | 93.4 | 68.5 ± 14.8 |  | 
COc1ccc2c(N)nc(-c3ccccc3)cc2c1 [FX-42, 6-Methoxy-3-phenylisoquinolin-1-amine] | 66.7 | 24.5 |  |  |  |  | 88.4 | 32.4 |  | 
O=c1c2ccccc2nc2n1Cc1cc(F)ccc1-2 [FX-6, 2-Fluoroisoindolo[1,2-b]quinazolin-10(12H)-one] | 72.1 | 51.4 | 93.2 | 107 | 76.6 | 67.1 | 105 | 97.5 |  | 
O=c1c2cc(Cl)ccc2nc2n1Cc1ccccc1-2 [FX-3, 8-Chloroisoindolo[1,2-b]quinazolin-10(12H)-one] | 32 | 26.7 | 76.2 | 86 | 73.8 | 40.2 | 57.9 | 77 |  | 
Cc1cc(C)c2nc3n(c(=O)c2c1)Cc1ccccc1-3 [FX-8, 6,8-Dimethylisoindolo[1,2-b]quinazolin-10(12H)-one] | 23.3 | 14.5 | 97 | 85 | 61.5 | 55.8 | 95.2 | 92.5 |  | 
